Measured values published in ChEMBL document CHEMBL1138202, “Tricyclic pyrazoles. 4. Synthesis and biological evaluation of analogues of the robust and selective CB2 cannabinoid ligand 1-(2',4'-dichlorophenyl)-6-methyl-N-piperidin-1-yl-1,4-dihydroindeno[1,2-c]pyrazole-3-carboxamide” (J Med Chem, 2006).

Legend:
[1] = target: Cannabinoid receptor (Mus musculus) (UniProt P47746+P47936); test: Selectivity for CD1 mouse CB2 receptor over CB1 receptor; type: protein assay
Cannabinoid receptor 2 = Cannabinoid receptor 2 (Mus musculus, UniProt P47936); test: Displacement of [3H]CP-55940 from CD1 mouse spleen CB2 receptor; type: tissue-based
Outline: (§1)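 Male CD-1 mouse brain (minus cerebellum) for CB1 or spleen for CB2, homogenised in ice-cold TME (50 mM Tris-HCl, 1 mM EDTA, 3.0 mM MgCl2, pH 7.4) and centrifuged to membranes. GF/C filtration, scintillation counting. Triplicate, five independent experiments; sigmoid fit IC50 converted to Ki.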

[2] = target: Cannabinoid receptor 2 (Homo sapiens) (UniProt P34972); test: Intrinsic activity at CB2 receptor assessed as induction of ERK1/2 phosphorylation in HL60 cells at 10 nM after 10 mins relative to control; type: functional, cell-based
Outline: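 HL-60 cells in RPMI 1640 with 10% heat-inactivated FBS, 37 °C, 5% CO2, used at 80% confluency. Compounds in medium with 1% DMSO added to the cell suspension for 10 min. Lysates western blotted with anti-phospho-MAPK 1/2 and read by chemiluminescence. Phospho-ERK 1/2 given as mean percentage of vehicle from five separate experiments.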

Cannabinoid receptor 1 = Cannabinoid receptor 1 (Mus musculus, UniProt P47746); test: Displacement of [3H]CP-55940 from CD1 mouse brain CB1 receptor; type: tissue-based; outline: as §1
Sequence of Cannabinoid receptor 1 (P47746 whole entry): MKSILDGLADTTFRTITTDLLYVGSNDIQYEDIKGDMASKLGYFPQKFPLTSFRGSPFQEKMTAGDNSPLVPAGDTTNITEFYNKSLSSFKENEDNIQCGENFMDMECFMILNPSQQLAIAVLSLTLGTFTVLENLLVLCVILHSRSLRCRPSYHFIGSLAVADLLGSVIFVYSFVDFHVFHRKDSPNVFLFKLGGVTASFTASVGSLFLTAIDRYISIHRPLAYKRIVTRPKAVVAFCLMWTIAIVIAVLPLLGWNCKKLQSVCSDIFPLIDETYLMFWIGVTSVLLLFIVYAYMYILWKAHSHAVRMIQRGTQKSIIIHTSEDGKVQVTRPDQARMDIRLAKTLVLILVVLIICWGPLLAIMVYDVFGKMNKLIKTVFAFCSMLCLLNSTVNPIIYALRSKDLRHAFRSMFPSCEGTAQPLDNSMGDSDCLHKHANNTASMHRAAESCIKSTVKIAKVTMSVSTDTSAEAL

Sequence of Cannabinoid receptor 2 (P47936 whole entry): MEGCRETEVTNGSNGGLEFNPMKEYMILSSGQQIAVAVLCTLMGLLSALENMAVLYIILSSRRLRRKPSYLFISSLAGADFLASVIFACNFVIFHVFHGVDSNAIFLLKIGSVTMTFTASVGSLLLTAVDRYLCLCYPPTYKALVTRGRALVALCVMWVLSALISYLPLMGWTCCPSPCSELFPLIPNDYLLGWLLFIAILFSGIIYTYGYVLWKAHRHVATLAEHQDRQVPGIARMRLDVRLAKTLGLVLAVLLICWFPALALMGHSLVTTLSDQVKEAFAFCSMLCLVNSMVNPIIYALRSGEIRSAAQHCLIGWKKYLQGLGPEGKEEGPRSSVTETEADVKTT
Sequence of Cannabinoid receptor 2 (Homo sapiens) (P34972 whole entry): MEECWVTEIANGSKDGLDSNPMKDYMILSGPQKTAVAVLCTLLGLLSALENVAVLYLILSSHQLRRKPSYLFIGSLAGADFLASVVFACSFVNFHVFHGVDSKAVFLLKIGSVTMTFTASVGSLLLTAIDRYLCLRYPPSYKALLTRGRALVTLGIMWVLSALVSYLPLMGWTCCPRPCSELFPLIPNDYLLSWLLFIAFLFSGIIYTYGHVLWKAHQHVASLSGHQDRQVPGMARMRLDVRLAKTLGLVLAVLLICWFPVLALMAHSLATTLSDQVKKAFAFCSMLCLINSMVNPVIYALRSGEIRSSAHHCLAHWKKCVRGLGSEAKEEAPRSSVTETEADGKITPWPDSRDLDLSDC
Sequence of Cannabinoid receptor (Mus musculus) (P47746 whole entry, looked up): as the sequence (P47746 whole entry) above
Sequence of Cannabinoid receptor (Mus musculus) (P47936 whole entry, looked up): as the sequence (P47936 whole entry) above

Cc1ccc2c(c1)Cc1c(C(=O)NN3CCCCC3)nn(-c3ccc(Cl)cc3Cl)c1-2
Ratio Ki [1]: 9810
Ki (Cannabinoid receptor 2): 0.037 nM
Activity ([2]; HL-60): 83%
Activity ([2]; HL-60, filed as agonist): Agonist
Ki (Cannabinoid receptor 1): 363 nM

Cc1ccc2c(c1)Cc1c(C(=O)Nc3ccc(Cl)cc3)nn(-c3ccc(Cl)cc3Cl)c1-2
Ki (Cannabinoid receptor 2): 177 nM
Ki (Cannabinoid receptor 1): > 10000 nM

COc1ccc(NC(=O)c2nn(-c3ccc(Cl)cc3Cl)c3c2Cc2cc(C)ccc2-3)cc1
Ki (Cannabinoid receptor 2): 114 nM
Ki (Cannabinoid receptor 1): > 10000 nM

Cc1ccc2c(c1)Cc1c(C(=O)NNc3ccccc3)nn(-c3ccc(Cl)cc3Cl)c1-2
Ratio Ki [1]: 36
Ki (Cannabinoid receptor 2): 63 nM
Ki (Cannabinoid receptor 1): 2280 nM

Cc1ccc2c(c1)Cc1c(C(=O)NNc3ccc(Cl)cc3)nn(-c3ccc(Cl)cc3Cl)c1-2
Ki (Cannabinoid receptor 2): > 5000 nM
Ki (Cannabinoid receptor 1): > 10000 nM

CCCCCCC(C)(C)c1ccc(C2CC(O)CC[C@H]2CCCO)c(O)c1 (single isomer, unassigned) [CP-55940]
Ki (Cannabinoid receptor 2): 1.11 nM
Ki (Cannabinoid receptor 1): 1.5 nM

Cc1ccc2c(c1)Cc1c(C(=O)Nc3ccc(C(F)(F)F)cc3)nn(-c3ccc(Cl)cc3Cl)c1-2
Ki (Cannabinoid receptor 2): > 5000 nM
Ki (Cannabinoid receptor 1): > 10000 nM

Cc1ccc(Cn2nc(C(=O)N[C@@H]3C(C)(C)[C@@H]4CC[C@@]3(C)C4)cc2-c2ccc(Cl)c(C)c2)cc1
Ratio Ki [1]: 250

Cc1ccc2c(c1)Cc1c(C(=O)Nc3ccc(Cl)cc3Cl)nn(-c3ccc(Cl)cc3Cl)c1-2
Ki (Cannabinoid receptor 2): > 5000 nM
Ki (Cannabinoid receptor 1): 2630 nM

Cc1ccc2c(c1)Cc1c(C(=O)NNc3ccc([N+](=O)[O-])cc3)nn(-c3ccc(Cl)cc3Cl)c1-2
Ratio Ki [1]: 2
Ki (Cannabinoid receptor 2): 2120 nM
Ki (Cannabinoid receptor 1): 4500 nM

COc1ccc(NNC(=O)c2nn(-c3ccc(Cl)cc3Cl)c3c2Cc2cc(C)ccc2-3)cc1
Ki (Cannabinoid receptor 2): 3000 nM
Ki (Cannabinoid receptor 1): > 5000 nM

Cc1cc2c(cc1Cl)-c1c(c(C(=O)NC3CCCCC3)nn1-c1ccc(Cl)cc1Cl)C2
Ratio Ki [1]: 33

Cc1ccc2c(c1)Cc1c(C(=O)Nc3ccccc3)nn(-c3ccc(Cl)cc3Cl)c1-2
Ratio Ki [1]: 73
Ki (Cannabinoid receptor 2): 32.8 nM
Activity ([2]; HL-60): 125%
Activity ([2]; HL-60, filed as agonist): Agonist
Ki (Cannabinoid receptor 1): 2410 nM

Cc1ccc2c(c1)Cc1c(C(=O)Nc3ccc(F)cc3)nn(-c3ccc(Cl)cc3Cl)c1-2
Ki (Cannabinoid receptor 2): 61 nM
Ki (Cannabinoid receptor 1): > 5000 nM

Cc1ccc2c(c1)Cc1c(C(=O)NC3CCCCC3)nn(-c3ccc(Cl)cc3Cl)c1-2
Ratio Ki [1]: 118
Ki (Cannabinoid receptor 2): 7.6 nM
Activity ([2]; HL-60): 61.3%
Activity ([2]; HL-60, filed as agonist): Agonist
Ki (Cannabinoid receptor 1): 900 nM

Cc1ccc(NC(=O)c2nn(-c3ccc(Cl)cc3Cl)c3c2Cc2cc(C)ccc2-3)cc1
Ki (Cannabinoid receptor 2): 74 nM
Ki (Cannabinoid receptor 1): > 5000 nM

Cc1ccc2c(c1)Cc1c(C(=O)Nc3ccc(Cl)c(Cl)c3)nn(-c3ccc(Cl)cc3Cl)c1-2
Ki (Cannabinoid receptor 2): > 10000 nM
Ki (Cannabinoid receptor 1): > 10000 nM

Cc1cc2c(cc1Cl)Cc1c(C(=O)NN3CCCCC3)nn(-c3ccc(Cl)cc3Cl)c1-2
Ratio Ki [1]: 14

Cc1cc2c(cc1Cl)-c1c(c(C(=O)NN3CCCCC3)nn1-c1ccc(Cl)cc1Cl)C2
Ratio Ki [1]: 4.6
Ki (Cannabinoid receptor 2): 200 nM

O=C(NN1CCCCC1)c1nn(-c2ccc(Cl)cc2Cl)c2c1Cc1cc(Cl)ccc1-2
Ratio Ki [1]: 6030
Activity ([2]; HL-60): 65%
Activity ([2]; HL-60, filed as agonist): Agonist
